Test results reported in ChEMBL document CHEMBL5030505, “Assessment of NR4A Ligands That Directly Bind and Modulate the Orphan Nuclear Receptor Nurr1” (J Med Chem, 2020).
Active and inactive are the calls of the source.

Tests used:
Assay type in all cases: cell-based
[1] = tested on: PC-12; assay: Modulation of Gal4-fused VP16 expressed in PC12 cells co-transfected with UAS repoter gene assessed as decrease in luciferase activity at 0.244 to 15.63 uM incubated for 18 hrs by luciferase reporter gene assay; details: Human alphaherpesvirus 2, filed as modulator, dose 0.244-15.63 µM
Summary of the method: (§1)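 Cells in 10-cm dishes were transfected with Gal4-VP16 expression plasmid (2 μg) plus 5xUAS-luciferase reporter (2 μg) for 18 h. They were replated at 10,000 cells/well for 4 h, then given ligand or vehicle (water, ethanol or DMSO) in quadruplicate for 18 h. Luciferase was read with Britelite Plus. Fold change is versus vehicle-treated cells, with one-way ANOVA versus vehicle.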

[2] = tested on: HEK293T; assay: Modulation of Gal4-fused VP16 expressed in HEK293T cells co-transfected with UAS repoter gene assessed as decrease in luciferase activity at 0.244 to 15.63 uM incubated for 18 hrs by luciferase reporter gene assay; details: Human alphaherpesvirus 2, filed as modulator, dose 0.244-15.63 µM; summary of the method: as §1
[3] = tested on: PC-12; assay: Cytotoxicity against rat PC-12 cells assessed as reduction in cell viability at 0.244 to 15.63 microM incubated for 18 hrs by Cell titer-glo assay; details: pc-12, 18 h, dose 0.244-15.63 µM
Summary of the method: (§2)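 Cells seeded at 1.5 million per 10-cm dish. Next day they were replated at 10,000 cells/well and rested 4 h. Ligand or vehicle (water, ethanol or DMSO, by ligand) was added in dose-response format in quadruplicate. After 18 h, viability was read by CellTiter-Glo luminescence. Data are mean ± s.e.m., generally representative of 2 independent experiments. One-way ANOVA versus vehicle.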

[4] = target: Nuclear receptor subfamily 4 group A member 2 (Homo sapiens) (UniProt P43354); assay: Modulation of full length human Nurr1 expressed in PC12 cells co-transfected with luciferase reporter plasmid harboring NurRE response element assessed as decrease in luciferase activity at 0.244 to 15.63 uM incubated for 18 by luciferase reporter gene assay; details: PC-12, filed as modulator, dose 0.244-15.63 µM, time 18.0 hrs
Summary of the method: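 Here PC12 cells (FK-12 medium, 15% horse serum, 2.5% FBS, 37°C, 5% CO2) received full-length Nurr1 (2 μg) without RXRα, plus 3xNBRE- or 3xNurRE-luciferase reporter (6 μg), for 18 h. Cells were replated at 10,000/well for 4 h, then treated with ligand or vehicle in quadruplicate for 18 h. Luciferase luminescence was normalized to vehicle-treated cells. Results are mean ± s.e.m. (n=4) from 2 independent experiments, with one-way ANOVA against vehicle.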

[5] = tested on: SK-N-BE(2); assay: Cytotoxicity against human SKNBE2 cells assessed as reduction in cell viability at 0.244 to 15.63 uM incubated for 18 hrs by Cell titer-glo assay; details: dose 0.244-15.63 µM; summary of the method: as §2
[6] = target: Nuclear receptor subfamily 4 group A member 2 (Homo sapiens) (UniProt P43354); assay: Modulation of full length human Nurr1 expressed in SKNBE(2) cells co-transfected with luciferase reporter plasmid harboring NBRE response element assessed as decrease in luciferase activity at 0.244 to 15.63 uM incubated for 18 by luciferase reporter gene assay; details: SKNBE2, filed as modulator, dose 0.244-15.63 µM, time 18.0 hrs
Summary of the method: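 Transfection of SK-N-BE(2)-C cells (1:1 EMEM/F12, 10% FBS, 37°C, 5% CO2) used full-length Nurr1 alone (2 μg, no RXRα) with 3xNBRE- or 3xNurRE-luciferase reporter (6 μg) for 18 h. Cells were replated at 10,000/well for 4 h, then exposed to ligand or vehicle in quadruplicate for 18 h. Luminescence was expressed as fold over vehicle, as mean ± s.e.m. (n=4) from 2 independent experiments, one-way ANOVA against vehicle.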

[7] = target: Nuclear receptor subfamily 4 group A member 2 (Homo sapiens) (UniProt P43354); assay: Modulation of full length human Nurr1 expressed in SKNBE(2) cells co-transfected with luciferase reporter plasmid harboring NurRE response element assessed as decrease in luciferase activity at 0.244 to 15.63 uM incubated for 18 by luciferase reporter gene assay; details: SKNBE2, filed as modulator, dose 0.244-15.63 µM, time 18.0 hrs
[8] = tested on: HEK-293T; assay: Cytotoxicity against human HEK293T cells assessed as reduction in cell viability at 0.244 to 15.63 microM incubated for 18 hrs by Cell titer-glo assay; details: dose 0.244-15.63 µM; summary of the method: as §2
[9] = target: Nuclear receptor subfamily 4 group A member 2 (Homo sapiens) (UniProt P43354); assay: Modulation of full length human Nurr1 expressed in HEK293T cells co-transfected with RXRalpha and luciferase reporter plasmid harboring NurRE response element assessed as decrease in luciferase activity at 0.244 to 15.63 uM incubated for 18 by luciferase reporter gene assay; details: filed as modulator, dose 0.244-15.63 µM, time 18.0 hrs
Summary of the method: (§3)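 Full-length Nurr1 plasmid, alone (2 μg) or 1 μg plus full-length RXRα (1 μg), cotransfected with 3xNBRE- or 3xNurRE-luciferase reporter (6 μg) using Lipofectamine 2000, 18 h. Cells replated at 10,000/well for 4 h. Four ligand concentrations, or vehicle (water, ethanol or DMSO), added in quadruplicate for 18 h. Luciferase read. Fold change vs vehicle, mean ± s.e.m., one-way ANOVA vs vehicle.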

[10] = target: Nuclear receptor subfamily 4 group A member 2 (Homo sapiens) (UniProt P43354); assay: Modulation of full length human Nurr1 expressed in HEK293T cells co-transfected with luciferase reporter plasmid harboring NBRE response element assessed as decrease in luciferase activity at 0.244 to 15.63 uM incubated for 18 by luciferase reporter gene assay; details: filed as modulator, dose 0.244-15.63 µM, time 18.0 hrs; summary of the method: as §3
[11] = target: Nuclear receptor subfamily 4 group A member 2 (Homo sapiens) (UniProt P43354); assay: Modulation of full length human Nurr1 expressed in HEK293T cells co-transfected with RXRalpha and luciferase reporter plasmid harboring NBRE response element assessed as decrease in luciferase activity at 0.244 to 15.63 uM incubated for 18 by luciferase reporter gene assay; details: filed as modulator, dose 0.244-15.63 µM, time 18.0 hrs; summary of the method: as §3
[12] = target: Nuclear receptor subfamily 4 group A member 2 (Homo sapiens) (UniProt P43354); assay: Modulation of full length human Nurr1 expressed in HEK293T cells co-transfected with luciferase reporter plasmid harboring NurRE response element assessed as decrease in luciferase activity at 0.244 to 15.63 uM incubated for 18 by luciferase reporter gene assay; details: filed as modulator, dose 0.244-15.63 µM, time 18.0 hrs; summary of the method: as §3
[13] = tested on: SKNBE2; assay: Modulation of Gal4-fused VP16 expressed in SKNBE(2) cells co-transfected with UAS repoter gene assessed as decrease in luciferase activity at 0.244 to 15.63 uM incubated for 18 hrs by luciferase reporter gene assay; details: Human alphaherpesvirus 2, filed as modulator, dose 0.244-15.63 µM; summary of the method: as §1
[14] = target: Nuclear receptor subfamily 4 group A member 2 (Homo sapiens) (UniProt P43354); assay: Modulation of full length human Nurr1 expressed in SKNBE(2) cells co-transfected with RXRalpha and luciferase reporter plasmid harboring NBRE response element assessed as decrease in luciferase activity at 0.244 to 15.63 uM incubated for 18 by luciferase reporter gene assay; details: SKNBE2, filed as modulator, dose 0.244-15.63 µM, time 18.0 hrs
Summary of the method: (§4)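 SK-N-BE(2)-C cells were kept in 1:1 EMEM/F12 with 10% FBS at 37°C and 5% CO2. They were cotransfected with full-length Nurr1 (1 μg), full-length RXRα (1 μg) and 3xNBRE- or 3xNurRE-luc reporter (6 μg) for 18 h, replated at 10,000 cells/well for 4 h, and then treated with ligand or vehicle in quadruplicate for 18 h. The readout was luciferase luminescence as fold over vehicle, reported as mean ± s.e.m. (n=4) from 2 independent experiments, one-way ANOVA.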

[15] = target: Nuclear receptor subfamily 4 group A member 2 (Homo sapiens) (UniProt P43354); assay: Modulation of full length human Nurr1 expressed in SKNBE(2) cells co-transfected with RXRalpha and luciferase reporter plasmid harboring NurRE response element assessed as decrease in luciferase activity at 0.244 to 15.63 uM incubated for 18 by luciferase reporter gene assay; details: SKNBE2, filed as modulator, dose 0.244-15.63 µM, time 18.0 hrs; summary of the method: as §4

Measured: Activity

Chain of Nuclear receptor subfamily 4 group A member 2 (Homo sapiens) (P43354 whole entry, the tested form may be a part): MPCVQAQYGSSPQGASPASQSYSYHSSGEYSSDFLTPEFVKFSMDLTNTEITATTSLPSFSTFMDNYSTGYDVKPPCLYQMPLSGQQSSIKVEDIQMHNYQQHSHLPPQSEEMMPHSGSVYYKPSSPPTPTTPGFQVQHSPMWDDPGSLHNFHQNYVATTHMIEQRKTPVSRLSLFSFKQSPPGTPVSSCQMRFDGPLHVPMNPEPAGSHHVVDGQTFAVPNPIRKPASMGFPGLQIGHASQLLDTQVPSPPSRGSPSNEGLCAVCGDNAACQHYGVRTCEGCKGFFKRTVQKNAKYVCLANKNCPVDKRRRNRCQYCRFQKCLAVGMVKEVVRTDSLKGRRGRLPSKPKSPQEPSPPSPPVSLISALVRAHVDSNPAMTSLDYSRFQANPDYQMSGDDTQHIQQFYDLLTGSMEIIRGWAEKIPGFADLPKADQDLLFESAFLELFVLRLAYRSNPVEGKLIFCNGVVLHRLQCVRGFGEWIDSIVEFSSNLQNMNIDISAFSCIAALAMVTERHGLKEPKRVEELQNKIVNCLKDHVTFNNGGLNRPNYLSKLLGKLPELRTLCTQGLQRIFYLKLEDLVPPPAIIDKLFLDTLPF

C=C1C(=O)O[C@@H]2C[C@@]3(C)CCCC(=C)[C@@H]3C[C@H]12 [ISOALANTOLACTONE]
Toxic: [3] | [5] | [8]
active: all other assays above
